Results taken from ChEMBL document CHEMBL1143122, “Novel analogs of D-e-MAPP and B13. Part 1: synthesis and evaluation as potential anticancer agents” (Bioorg Med Chem, 2008).

Columns and labels:
HCT-15 = assay: Antiproliferative activity against human HCT15 cells after 48 hrs; format: functional; conditions: Homo sapiens, HCT-15, 48 h
Summary of the method: (§1)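 NCI 60-cell screen. Cells were grown in RPMI 1640 with 5% FBS and 2 mM L-glutamine, then plated at 5,000–40,000 cells/well according to doubling time and preincubated for 24 h at 37 °C in 5% CO2. Compounds were dissolved in DMSO at 400× the top final concentration and tested at five 10-fold dilutions from 10−4 to 10−8 M for 48 h. Growth was read spectrophotometrically; GI50 is 50% net protein reduction.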

[1] = Antiproliferative activity against human HL60(TB) cells after 48 hrs; format: functional, HL-60(TB); conditions: HL-60, 48 h
Summary of the method: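 NCI 60-line panel screen: cells grown in RPMI 1640 with 5% fetal bovine serum and 2 mM L-glutamine, plated at 5,000–40,000 cells/well by doubling time, and preincubated 24 h at 37 °C in 5% CO2. Drugs were solubilised in DMSO at 400-fold the final maximum and tested at five 10-fold dilutions from 10−4 to 10−8 M for 48 h. Net protein was read spectrophotometrically, and the concentration giving 50% reduction was reported as log10 GI50.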

SK-MEL-5 = assay: Antiproliferative activity against human SKMEL5 cells after 48 hrs; format: functional; conditions: SK-MEL-5, 48 h; summary of the method: as §1
SNB-19 = assay: Antiproliferative activity against human SNB19 cells after 48 hrs; format: functional; conditions: SNB-19, 48 h; summary of the method: as §1
NCI-H322M = assay: Antiproliferative activity against human NCI-H322M cells after 48 hrs; format: functional; summary of the method: as §1
OVCAR-5 = assay: Antiproliferative activity against human OVCAR5 cells after 48 hrs; format: functional; conditions: OVCAR-5, 48 h; summary of the method: as §1
M14 = assay: Antiproliferative activity against human M14 cells after 48 hrs; format: functional; conditions: M14, 48 h; summary of the method: as §1
MCF7 = assay: Antiproliferative activity against human MCF7 cells after 48 hrs; format: functional, cell-based; conditions: MCF7, 48 h
SNB-75 = assay: Antiproliferative activity against human SNB75 cells after 48 hrs; format: functional; conditions: SNB-75, 48 h; summary of the method: as §1
CCRF-CEM = assay: Antiproliferative activity against human CCRF-CEM cells after 48 hrs; format: functional; summary of the method: as §1
T47D = assay: Antiproliferative activity against human T47D cells after 48 hrs; format: functional
Summary of the method: (§2)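 NCI 60-cell-line screen. Lines grown in RPMI 1640 with 5% fetal bovine serum and 2 mM L-glutamine, plated at 5,000–40,000 cells/well according to doubling time, left 24 h at 37 °C in 5% CO2. Drug stocks in DMSO at 400-fold the top final concentration. Five 10-fold dilutions, 10−4 to 10−8 M, incubated 48 h. Growth read spectrophotometrically as net protein; GI50 taken as 50% reduction.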

IGROV-1 = assay: Antiproliferative activity against human IGROV1 cells after 48 hrs; format: functional; conditions: IGROV-1, 48 h; summary of the method: as §1
OVCAR-3 = assay: Antiproliferative activity against human OVCAR-3 cells after 48 hrs; format: functional; conditions: OVCAR-3, 48 h; summary of the method: as §1
SN12C = assay: Antiproliferative activity against human SN12C cells after 48 hrs; format: functional; summary of the method: as §1
NCI-H226 = assay: Antiproliferative activity against human NCI-H226 cells after 48 hrs; format: functional; conditions: NCI-H226, 48 h; summary of the method: as §1
OVCAR-8 = assay: Antiproliferative activity against human OVCAR8 cells after 48 hrs; format: functional; conditions: OVCAR-8, 48 h; summary of the method: as §1
Hs-578T = assay: Antiproliferative activity against human HS578T cells after 48 hrs; format: functional; summary of the method: as §1
SW-620 = assay: Antiproliferative activity against human SW620 cells after 48 hrs; format: functional; conditions: SW-620, 48 h; summary of the method: as §2
HT-29 = assay: Antiproliferative activity against human HT29 cells after 48 hrs; format: functional; conditions: HT-29, 48 h; summary of the method: as §1
RXF 393 = assay: Antiproliferative activity against human RXF393 cells after 48 hrs; format: functional; conditions: RXF 393, 48 h; summary of the method: as §1
KM12 = assay: Antiproliferative activity against human KM12 cells after 48 hrs; format: functional; conditions: Homo sapiens, KM12, 48 h; summary of the method: as §1
UACC-257 = assay: Antiproliferative activity against human UACC257 cells after 48 hrs; format: functional; conditions: UACC-257, 48 h; summary of the method: as §2
[2] = Antiproliferative activity against human […] cells after 48 hrs; format: functional; summary of the method: as §1
HOP-62 = assay: Antiproliferative activity against human HOP62 cells after 48 hrs; format: functional; conditions: HOP-62, 48 h; summary of the method: as §1
UACC-62 = assay: Antiproliferative activity against human UACC62 cells after 48 hrs; format: functional; conditions: UACC-62, 48 h; summary of the method: as §2
CAKI-1 = assay: Antiproliferative activity against human CAKI1 cells after 48 hrs; format: functional; conditions: CAKI-1, 48 h; summary of the method: as §1
[3] = read-out: Log LC50 (the source's name) (converted)

CCCCCCCCCCCCCCN[C@@H](CO)Cc1ccccc1
GI50 (HCT-15): 1.7 µM
LC50 (HCT-15): 5.89 µM
TGI (HCT-15; read-out: Log TGI (converted)): 3.16 µM
GI50 [1]: 1.78 µM
LC50 [1]: 9.33 µM
TGI ([1]; read-out: Log TGI (converted)): 4.07 µM
GI50 (SK-MEL-5): 1.78 µM
CC50 (SK-MEL-5; [3]): 6.03 µM
TGI (SK-MEL-5; read-out: Log TGI (converted)): 3.24 µM
GI50 (SNB-19): 1.7 µM
CC50 (SNB-19; [3]): 5.89 µM
TGI (SNB-19; read-out: Log TGI (converted)): 3.16 µM
GI50 (NCI-H322M): 2 µM
CC50 (NCI-H322M; [3]): 7.41 µM
TGI (NCI-H322M; read-out: Log TGI (converted)): 3.89 µM
GI50 (OVCAR-5): 2.4 µM
CC50 (OVCAR-5; [3]): 15.8 µM
TGI (OVCAR-5; read-out: Log TGI (converted)): 5.5 µM
GI50 (M14): 2.24 µM
LC50 (M14): 6.76 µM
TGI (M14; read-out: Log TGI (converted)): 3.89 µM
GI50 (MCF7): 1.74 µM
LC50 (MCF7): 6.03 µM
TGI (MCF7; read-out: Log TGI (converted)): 3.24 µM
GI50 (SNB-75): 2.19 µM
CC50 (SNB-75; [3]): 14.1 µM
TGI (SNB-75; read-out: Log TGI (converted)): 4.79 µM
GI50 (CCRF-CEM): 1.74 µM
CC50 (CCRF-CEM; [3]): 7.76 µM
TGI (CCRF-CEM; read-out: Log TGI (converted)): 3.72 µM
GI50 (T47D): 1.66 µM
CC50 (T47D; [3]): 6.92 µM
TGI (T47D; read-out: Log TGI (converted)): 3.31 µM
GI50 (IGROV-1): 1.91 µM
TGI (IGROV-1; read-out: Log TGI (converted)): 3.72 µM
GI50 (OVCAR-3): 1.66 µM
LC50 (OVCAR-3): 5.5 µM
TGI (OVCAR-3; read-out: Log TGI (converted)): 3.02 µM
GI50 (SN12C): 1.86 µM
LC50 (50% net cell kill) (SN12C): 7.41 µM
TGI (SN12C; read-out: Log TGI (converted)): 3.72 µM
GI50 (NCI-H226): 1.91 µM
TGI (NCI-H226; read-out: Log TGI (converted)): 3.8 µM
GI50 (OVCAR-8): 1.91 µM
TGI (OVCAR-8; read-out: Log TGI (converted)): 3.8 µM
GI50 (Hs-578T): 2.4 µM
LC50 (Hs-578T): 11 µM
TGI (Hs-578T; read-out: Log TGI (converted)): 5.01 µM
GI50 (SW-620): 2 µM
LC50 (concentration killing 50% of cells) (SW-620): 8.13 µM
TGI (SW-620; read-out: Log TGI (converted)): 4.07 µM
GI50 (HT-29): 2.04 µM
LC50 (HT-29): 7.76 µM
TGI (HT-29; read-out: Log TGI (converted)): 3.98 µM
GI50 (RXF 393): 1.7 µM
CC50 (RXF 393; [3]): 6.92 µM
TGI (RXF 393; read-out: Log TGI (converted)): 3.47 µM
GI50 (KM12): 1.86 µM
CC50 (KM12; [3]): 6.17 µM
TGI (KM12; read-out: Log TGI (converted)): 3.39 µM
GI50 (UACC-257): 2.09 µM
CC50 (UACC-257; [3]): 17.8 µM
TGI (UACC-257; read-out: Log TGI (converted)): 4.79 µM
GI50 [2]: 4.68 µM
LC50 [2]: 45.7 µM
TGI ([2]; read-out: Log TGI (converted)): 17 µM
GI50 (HOP-62): 1.23 µM
CC50 (HOP-62; [3]): 5.37 µM
TGI (HOP-62; read-out: Log TGI (converted)): 2.57 µM
GI50 (UACC-62): 2 µM
LC50 (UACC-62): 7.94 µM
TGI (UACC-62; read-out: Log TGI (converted)): 3.98 µM
GI50 (CAKI-1): 1.66 µM
CC50 (CAKI-1; [3]): 5.62 µM
TGI (CAKI-1; read-out: Log TGI (converted)): 3.09 µM
